Experimental data from ChEMBL document CHEMBL1121699, “Induction of differentiation of leukemia cells in vitro by N-substituted amides, lactams, and 2-pyridones” (1981).

Assays:
[1] = test system: Erythroleukemia cell line; assay: Cell growth was measured on day 3, after murine erythroleukemia cells were exposed at a cell concentration of 1*10e5 cells/mL.; assay type: functional, Mus musculus
In short: (§1)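 Friend murine erythroleukemia cells (clone 745A) were grown in DMEM with 15% fetal calf serum at 37 °C in 10% CO2. Agents were given as aqueous, ethanol or acetone solutions at seeding (1 × 10^5 cells/mL) and left on continuously. Cells were counted electronically on day 3 or day 6 and expressed as percentage of control growth. Runs were in duplicate.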

[2] = test system: Erythroleukemia cell line; assay: Percentage of benzidine-positive murine erythroleukemia cells on day 6.; assay type: functional, Mus musculus
In short: (§2)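 Clone 745A erythroleukemia cells were exposed continuously from seeding (1 × 10^5 cells/mL) to graded twofold concentrations over at least a 10-fold range, in at least two experiments, with a Me2SO (210 mM) positive control. On day 6, hemoglobin-containing cells were stained blue with acid benzidine peroxide and counted by light microscopy. The optimum concentration was averaged across experiments.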

[3] = test system: Erythroleukemia cell line; assay: Concentration producing the maximum percentage of benzidine-positive cells after 6-days of continuous exposure in murine leukemia cells.; assay type: functional, cell-based; conditions: Mus musculus; in short: as §2
[4] = test system: Erythroleukemia cell line; assay: Cell growth was measured on day 6 after murine erythroleukemia cells were exposed at a cell concentration of 1*10e5 cells/mL.; assay type: functional, Mus musculus; in short: as §1

Compound | Cell growth [1] | Benzidine positive cells [2] | Concentration [3] | Cell growth [4]
CCCCCCn1ccccc1=O | 101% | 58% | 1 mM | 75%
CCCCn1ccccc1=O | 103% | 76% | 1 mM | 125%
CC(=O)N(c1ccccn1)c1ccccn1 | 74% | 36% | 2 mM | 85%
CC(=O)N1CCCCCC1=O | 102% | 53% | 4 mM | 85%
CC(=O)NC1CCCCC1 | 95% | 92% | 4 mM | 150%
CC(=O)N1CCCCC1 | 50% | 85% | 8 mM | 138%
CCN1CCCCCC1=O | 106% | 96% | 4 mM | 63%
CCN1CCCCC1=O | 186% | 87% | 4 mM | 84%
O=C(Nc1ccccn1)c1ccccn1 | 35% | 33% | 1 mM | 50%
CNC(=O)c1ccccn1 | 50% | 60% | 2 mM | 80%
Oc1ccccn1 | 114% | 95% | 16 mM | 77%
O=C1CCCCN1 | 72% | 64% | 40 mM | 67%
O=C(CCl)Nc1ccccn1 | 98% | 83% | 2 mM | 119%
CNC(=O)c1ccccc1 | 54% | 62% | 1 mM | 99%
CC(=O)Nc1ccccc1 [ACETANILIDE] | 75% | 71% | 4 mM | 65%
CCCn1ccccc1=O | 112% | 82% | 2 mM | 129%
CC(=O)N1CCCC1 | 54% | 60% | 4 mM | 99%
CN1CCCCC1=O | 97% | 89% | 5 mM | 69%

Compound | Cell growth [1] | Benzidine positive cells [2] | Concentration [3] | Cell growth [4]
CC(=O)N1CCCCC1=O | 170% | 86% | 20 mM | 74%
CN1CCCC1=O [METHYLPYRROLIDONE] | 97% | 87% | 10 mM | 83%
CC(=O)Nc1cccnc1 | 183% | 86% | 5 mM | 167%
O=C(Nc1ccccn1)C(F)(F)F | 98% | 69% | 1 mM | 89%
O=C1CCCCCN1 [CAPROLACTAM] | 95% | 82% | 20 mM | 81%
CC(=O)Nc1ccccn1 | 144% | 85% | 2 mM | 58%
CCN1CCCC1=O | 53% | 90% | 10 mM | 81%
CN1CCCCCC1=O | 109% | 90% | 2 mM | 68%
CNC(C)=O | 121% | 90% | 40 mM | 55%
CCn1ccccc1=O | 78% | 86% | 4 mM | 79%
CC(=O)N(C)C | 32% | 84% | 40 mM | 21%
CC(=O)N1CCCC1=O | 156% | 73% | 20 mM | 116%
Cn1ccccc1=O | 74% | 89% | 4 mM | 62%
CNC(=O)c1cccnc1 [NICOTINYL METHYLAMIDE] | 94% | 93% | 4 mM | 78%
O=C1CCCN1 [2-PYRROLIDONE] | 26% | 89% | 100 mM | 100%
CC(=O)Nc1ccncc1 | 37% | 34% | 5 mM | 60%
CC(C)n1ccccc1=O | 96% | 90% | 2 mM | 80%
